The list is not random: actives were taken first. Their share in the collection is about 4%.
Smad3 FoxH1 inh: inhibitors of human Smad3 transcription factor binding. P84022. TR-FRET Smad3/Dy647-FoxH1 peptide binding, europium anti-His. 88,000 tested, 0.29% active. inhibition, % at 25 µM. AID 630;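 active = compounds that reduce the energy-transfer binding signal between the protein and its labelled peptide by more than half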
Rev-RRE block: inhibitors of HIV-1 Rev-RRE RNA interaction. P05866. Rev peptide-RRE RNA binding, FRET. inhibition, % at 8 µM. 97,000 tested, 0.79% active;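 active = inhibition above the screen-wide mean plus 3 SD, cut at about 35% in these data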
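Probe or stimulus: fluorescein-Rev peptide as binding partner; assay system: Cy5-tagged RRE RNA duplex with fluorescein-tagged Rev peptide; timing: 5 min compound–RNA preincubation, then 15 min with peptide, 25 °C; medium: HEPES pH 7.5 buffer with KCl, MgCl2, NaCl and EDTA; signal: fluorescein-to-Cy5 FRET, 480 nm excitation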
ERa coact inh: ER-alpha (human) coactivator binding inhibition; P03372; TR-FRET ER-alpha LBD / SRC-1 peptide, estradiol-bound; inhibition, % at 25.6 µM; 86,000 tested, 1.7% active; in the data active = inhibition above about 50%
ERa coact pot: ER-alpha (human) coactivator binding potentiation. P03372. TR-FRET ERalpha-LBD/SRC-Cy5 coactivator binding, 2 h; 100 = basal binding, no effect. coactivator binding (% of control), % at 25.6 µM. 86,000 tested, 1.3% active. AID 639; in the data active = activity above about 200%;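 also: binding measured in presence of low estradiol as agonist stimulus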
FAK blocker: FAK (human) kinase inhibition | biochemical FAK kinase activity assay | inhibition, %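 (tested at 7 µM)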 | 97,000 tested, 0.84% active | AID 727; in the data active = inhibition above about 19%
ERb SRC1 inh: blocks coactivator binding to human estrogen receptor beta; Q92731; TR-FRET ER-beta LBD / SRC1-Cy5 peptide binding; receptor agonist-loaded with 1 µM estradiol; inhibition, % at 25.6 µM; 86,000 tested, 1.3% active;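 active = compounds whose percent inhibition of the receptor-coactivator binding signal exceeds about 50% in the single-dose screen, limit read from the data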
Target sequence (Q92731 whole entry, looked up, the tested form may be a part): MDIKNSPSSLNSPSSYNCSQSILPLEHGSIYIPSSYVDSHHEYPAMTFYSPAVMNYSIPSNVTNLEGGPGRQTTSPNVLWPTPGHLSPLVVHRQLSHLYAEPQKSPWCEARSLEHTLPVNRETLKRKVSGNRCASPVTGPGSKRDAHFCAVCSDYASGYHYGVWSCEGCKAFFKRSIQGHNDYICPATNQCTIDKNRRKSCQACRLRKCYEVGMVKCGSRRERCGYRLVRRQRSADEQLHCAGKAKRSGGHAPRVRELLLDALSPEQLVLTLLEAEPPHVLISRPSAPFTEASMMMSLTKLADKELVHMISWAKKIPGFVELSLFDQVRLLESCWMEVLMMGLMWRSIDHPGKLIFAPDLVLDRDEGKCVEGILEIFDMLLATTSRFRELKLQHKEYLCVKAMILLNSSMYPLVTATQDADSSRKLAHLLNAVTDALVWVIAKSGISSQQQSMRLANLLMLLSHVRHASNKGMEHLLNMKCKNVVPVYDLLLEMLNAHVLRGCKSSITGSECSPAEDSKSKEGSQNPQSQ
Numbers stand for hits; . = inactive; / = no result given; [ ] = remark or other dose.

SMILES | Smad3 FoxH1 inh | Rev-RRE block | ERa coact inh | ERa coact pot | FAK blocker | ERb SRC1 inh
N=C1C(c2ccccc2)=C(O)C2CCc3ccccc3N12 (stereo not given) | . | / | 58[fluorescence artefact?] | . | / | .
O=C(Cc1ccccc1)NC(NCCc1ccccc1)C(Cl)(Cl)Cl (stereo not given) | / | . | / | / | . | /
COc1ccc(-c2nc(-c3cccc(C)c3)[nH]c(=O)c2C#N)cc1 | / | . | / | / | . | /
CCCCCn1c(SCC#N)nc2cc(C(=O)NCC3CCCO3)ccc2c1=O (stereo not given) | . | . | 55.7[fluorescence artefact?] | 248.3[fluorescence artefact?] | . | .
O=C(Nc1ccc(N2CCCC2)cc1)c1ccccc1F | . | . | 96[fluorescence artefact?] | . | 63 | 80[fluorescence artefact?]
Cc1ccc(CO/N=C\Cc2snc(Sc3ncc(C(F)(F)F)cc3Cl)c2C#N)cc1 | . | 60 | . | . | . | .
O=C(Cc1cccs1)Nc1nnc(COc2ccccc2)s1 | . | . | 56 | . | . | .
Cc1ccc2nc(-c3ccc(SCC(=O)O)nc3)[nH]c2c1 | / | . | / | / | . | /
Cc1ccc(S(=O)(=O)NNC(=O)c2sc3nc(C)cc(C)c3c2-n2cccc2)cc1 | / | . | / | / | . | /
CCOc1ccc(NC(=O)c2cc3cc4ccc(OC)cc4nc3o2)cc1 | . | . | 56 | . | . | .
O=C(CN1C(=O)COc2ccccc21)N(Cc1cccnc1)Cc1ccccc1F | . | . | . | . | . | .
O=C1c2ccccc2C2NC(=O)C3(CCCCC3)N12 (stereo not given) | . | / | . | . | / | .
COc1cc(/C=C2\SC(c3ccc(C)cc3)=NC2=O)cc(OC)c1O | / | 50.2[fluorescence artefact?] | / | / | . | /
COc1cc(NC(=O)CSc2nc3ccccc3c(=O)n2C)ccc1NC(=O)c1ccco1 | . | . | 62.9 | . | . | .
O=C(Cn1nnc(-c2ccccc2NC(=O)c2cccs2)n1)Nc1ccccc1 | . | . | 64.6[fluorescence artefact?] | 200.4[fluorescence artefact?] | . | 57.1[fluorescence artefact?]
COc1ccccc1NS(=O)(=O)c1cc(C)ccc1C | . | . | . | . | . | .
COc1ccc(C(=O)Nc2ccccc2C(N)=O)cc1 | . | . | . | . | . | .
COc1ccc(C2CC(=O)Nc3ccccc3S2(=O)=O)cc1OC (stereo not given) | . | / | . | . | / | 50.2
COc1ccc(CCNC(=O)c2c(-c3ccccc3)noc2C)cc1OC | . | / | . | . | / | .
Cc1nc(Nc2nc(-c3ccccc3)cc(=O)[nH]2)nc2ccccc12 | . | . | . | 239 | . | .
COC(=O)c1ccc2c(c1O)C(=O)c1ccccc1C2=O | / | . | / | / | . | /
CCOC(=O)c1cc(NC(=O)c2ccc(OC)cc2)c(=O)oc1-c1ccccc1 | / | . | / | / | . | /
N#C/C(=C(/O)CSc1nnc(Cc2cccs2)n1C1CCCCC1)c1nc2ccccc2[nH]1 | . | / | 77[fluorescence artefact?] | . | / | .
O=C(O)C(=O)/C=C(\O)c1ccc(Br)cc1 | . | / | / | / | / | /
COc1ccc(-c2cc(C(F)(F)F)n3ncc(C(=O)NCc4ccco4)c3n2)cc1 | . | . | 59 | . | . | 50[fluorescence artefact?]
SMILES | Smad3 FoxH1 inh | Rev-RRE block | ERa coact inh | ERa coact pot | FAK blocker | ERb SRC1 inh
CCOC(=O)Cc1c(C)nc2c(-c3ccc(Cl)cc3)c(C)[nH]n2c1=O | . | . | . | 248[fluorescence artefact?] | . | .
CCOC(=O)c1sc(NC(=O)CSc2nc(C)cc(C)c2C#N)c(C#N)c1C | . | . | . | 267.5 | . | .
Cc1cc(-c2nn3c(-c4ccccc4)nnc3s2)c2ccccc2n1 | . | . | 73.5 | . | . | .
CCn1c(=N)c(C(N)=O)cc2c(=O)n3cccc(C)c3nc21 | . | . | 50 | . | . | .
O=C(Nc1cc(N2CCOCC2)ncn1)Nc1cccc2ccccc12 | . | . | . | . | . | .
CC(=O)C1=C(C)NC(SCC(=O)c2ccc(F)cc2)=C(C#N)C1c1ccco1 (stereo not given) | . | . | . | . | . | .
Nc1[nH]c(=S)[nH]c(=O)c1-c1ccccc1 | . | 139[fluorescence artefact?] | . | . | . | .
CN1CC=C2C(C#N)=C(N)C(C#N)(C#N)[C@H](c3ccoc3)[C@H]2C1 | . | 42.3 | . | . | . | .
